Compound activity: PubChem, several laboratories
ERa coact pot: enhancers of ERα–SRC-1 coactivator binding, primary screen, biochemical, TR-FRET, ERα LBD, low estradiol. Estrogen receptor (Homo sapiens), P03372. TR-FRET ERalpha-LBD/SRC-Cy5 coactivator binding, 2 h; 100 = basal binding, no effect. coactivator binding (% of control), % at 25.6 µM. actives 1.3% (n = 86,000). AID 639, 2007; in the data active = activity above about 200%;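 note: binding measured in presence of low estradiol as agonist stimulus; 0% = peptide alone without receptor and 100% = receptor with peptide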
sEH activator: soluble epoxide hydrolase activators, primary screen, biochemical, human sEH | purified human sEH enzymatic activity, activator screen | actives 0.04% (n = 91,000) | Bifunctional epoxide hydrolase 2 (Homo sapiens), P34913 | activation, % at 2 µM; in the data active = activation above about 37%
Target sequence (P34913 whole entry, looked up): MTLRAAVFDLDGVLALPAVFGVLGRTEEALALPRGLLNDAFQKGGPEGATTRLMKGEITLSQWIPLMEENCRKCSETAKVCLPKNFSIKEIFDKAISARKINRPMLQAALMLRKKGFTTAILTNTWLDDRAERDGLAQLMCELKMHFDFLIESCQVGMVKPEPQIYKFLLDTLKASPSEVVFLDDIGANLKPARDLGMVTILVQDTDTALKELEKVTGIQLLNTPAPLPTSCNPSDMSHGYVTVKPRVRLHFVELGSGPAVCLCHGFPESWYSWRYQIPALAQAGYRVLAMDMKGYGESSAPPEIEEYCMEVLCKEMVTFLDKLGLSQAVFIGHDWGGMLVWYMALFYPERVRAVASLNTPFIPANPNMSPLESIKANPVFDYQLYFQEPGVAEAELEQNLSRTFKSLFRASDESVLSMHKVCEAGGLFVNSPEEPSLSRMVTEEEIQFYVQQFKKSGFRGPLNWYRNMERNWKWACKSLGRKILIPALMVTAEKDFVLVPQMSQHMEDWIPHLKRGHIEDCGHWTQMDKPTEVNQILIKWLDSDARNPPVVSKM
ERb SRC1 inh: inhibitors of ERβ-SRC1 coactivator interaction, primary screen, biochemical, TR-FRET, ERβ LBD, SRC-1 peptide; inhibition, % at 25.6 µM; TR-FRET ER-beta LBD / SRC1-Cy5 peptide binding; receptor agonist-loaded with 1 µM estradiol; AID 633, 2007; actives 1.3% (n = 86,000);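 active = compounds whose percent inhibition of the receptor-coactivator binding signal exceeds about 50% in the single-dose screen, limit read from the data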;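 note: 0% = receptor plus peptide wells without compound and 100% = peptide-only wells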
sEH inh: soluble epoxide hydrolase inhibitors, primary screen, biochemical, human sEH; inhibition, % at 2 µM; Bifunctional epoxide hydrolase 2 (Homo sapiens), P34913; AID 707, 2007; actives 0.34% (n = 91,000); recombinant human sEH enzymatic activity assay; in the data active = inhibition above about 80%
ERa SRC1 inh: ERα–SRC-1 coactivator interaction inhibitors, primary screen, biochemical, TR-FRET, ERα LBD, estradiol-bound. inhibition, % at 25.6 µM. TR-FRET ER-alpha LBD / SRC-1 peptide. AID 629, 2007. Estrogen receptor (Homo sapiens), P03372. actives 1.7% (n = 86,000); in the data active = inhibition above about 50%;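 note: 0% = receptor plus peptide control and 100% = peptide only without receptor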
HIV Rev-RRE inh: HIV-1 Rev-RRE binding inhibitors, primary screen, biochemical, FRET, protein-RNA interaction | Rev peptide-RRE RNA binding | P05866 | actives 0.79% (n = 97,000) | inhibition, % at 8 µM;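 active = inhibition above the screen-wide mean plus 3 SD, cut at about 35% in these data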;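 note: 0% = median DMSO wells and 100% = median Neomycin B control wells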
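assay system = Cy5-tagged RRE RNA duplex with fluorescein-tagged Rev peptide | incubation = 5 + 15 min at 25 °C | also added = labelled Rev peptide | measure = % inhibition of FRET ratio versus controls | benchmarks = DMSO wells as 0% and neomycin B wells as 100% inhibition | measured by = FRET fluorescence readout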
Active calls of the source: *; [ ] = another dose, or the depositor's remark. Only some compounds are listed: those with a hit (about 3.5% of all), similar ones and a draw of the others.

`Cc1ccc(C(=O)COC(=O)C2CC(=O)N(c3nc(-c4ccccc4)cs3)C2)cc1C` (configuration not stated) gave sEH activator 4, sEH inh -3 and HIV Rev-RRE inh 7.
Screening C=CCNC(=S)NNC(=O)C(CCC(C)C)CC(C)O (configuration not stated) returned ERa coact pot 110, sEH activator -8, ERb SRC1 inh 1, sEH inh 7, ERa SRC1 inh 0 and HIV Rev-RRE inh 5.
`Cc1ccc2[nH]c3c(c2c1)CN(C(=O)CN1CC(C)OC(C)C1)CC3` (configuration not stated) gave ERa coact pot 119, sEH activator -8, ERb SRC1 inh -13, sEH inh 11, ERa SRC1 inh -12 and HIV Rev-RRE inh 61*.
Screening COc1ccc(NC(=O)CSc2nnc(-c3ccccc3C)n2N)cc1 returned ERa coact pot 105, ERb SRC1 inh -6, ERa SRC1 inh -29 and HIV Rev-RRE inh 6.
c1coc(C2Nc3cccc4cccc(c34)N2)c1 was read as ERa coact pot 26, sEH activator -1, ERb SRC1 inh 78*[fluorescence artefact?], sEH inh -2, ERa SRC1 inh 74*[fluorescence artefact?] and HIV Rev-RRE inh 2.
CCOC(=O)N1CCC(Nc2c(N3CCN(c4cccc(C(F)(F)F)c4)CC3)c(=O)c2=O)CC1 was read as ERa coact pot 99, sEH activator 18, ERb SRC1 inh 63*[fluorescence artefact?], sEH inh -17, ERa SRC1 inh -5 and HIV Rev-RRE inh 2.
Screening N#CCCS(=O)(=O)c1nnnn1-c1ccccc1 returned ERa coact pot 78, sEH activator -10, ERb SRC1 inh 58*, sEH inh 10, ERa SRC1 inh 61* and HIV Rev-RRE inh 2.
Screening Cc1ccc2[nH]c(=O)c(-c3nc4cc(C)ccn4c3NCc3ccco3)cc2c1 returned ERa coact pot 151, ERb SRC1 inh 39 and ERa SRC1 inh 73*[fluorescence artefact?].
For COc1ccc(N2CSC3=C(C#N)C(c4cc(OC)ccc4OC)CC(=O)N3C2)c(OC)c1 (configuration not stated) the results were ERa coact pot 84, sEH activator -15, ERb SRC1 inh 15, sEH inh 17, ERa SRC1 inh -9 and HIV Rev-RRE inh 17.
`CCOC(=O)N1CCC(N2C(=O)c3ccc(C(=O)Nc4ccc(F)cc4F)cc3C2=O)CC1` gave ERa coact pot 109, ERb SRC1 inh 17 and ERa SRC1 inh 21.
Screening NC(=O)c1ccccc1N/C=C/C(=O)c1cccs1 returned HIV Rev-RRE inh 6.
Cc1ccc(/C(C#N)=C\c2ccc(N3CCOCC3)o2)cc1 was read as sEH activator -14, sEH inh 14 and HIV Rev-RRE inh 96*[fluorescence artefact?].
`NC(=O)COc1ccc(C2c3c(oc4ccccc4c3=O)C(=O)N2CC2CCCO2)cc1` (configuration not stated) gave ERa coact pot 61, sEH activator 10, ERb SRC1 inh 70*, sEH inh -14, ERa SRC1 inh 70* and HIV Rev-RRE inh 5.
Screening O=C(Nc1cccc(F)c1)NC1CC2CCCC(C1)N2C1CC1 (configuration not stated) returned ERa coact pot 93, sEH activator -84, ERb SRC1 inh -1, sEH inh 84*, ERa SRC1 inh 10 and HIV Rev-RRE inh 8.
Screening COc1cc(-c2nc(-c3ccccc3)c(-c3cccs3)[nH]2)cc(OC)c1O returned ERa coact pot 34, sEH activator 4, ERb SRC1 inh 12, sEH inh -7, ERa SRC1 inh 9 and HIV Rev-RRE inh 10.
Cc1ccc(-n2c(SCC(=O)NCc3ccco3)nc3sc4c(c3c2=O)CC(C)(C)SC4)cc1 was read as ERa coact pot 139, sEH activator 12, ERb SRC1 inh 14, sEH inh -13, ERa SRC1 inh 5 and HIV Rev-RRE inh 7.
Screening CCOc1ccccc1C1C(C#N)=C(SCC(=O)OC)NC(=O)C1C(=O)OC (configuration not stated) returned ERa coact pot 107, sEH activator 9, ERb SRC1 inh 85*[fluorescence artefact?], sEH inh -10, ERa SRC1 inh -5 and HIV Rev-RRE inh 8.
Screening Cc1ccc(S(=O)(=O)N2CCN(C(=O)COC(=O)c3cc(C)oc3C)CC2)cc1 returned ERa coact pot 115, sEH activator 6, ERb SRC1 inh 1, sEH inh -6, ERa SRC1 inh -5 and HIV Rev-RRE inh 3.
Screening O=C(CSCC(=O)NC1CC1)Nc1ccccc1 returned ERa coact pot 100, ERb SRC1 inh 10, ERa SRC1 inh 14 and HIV Rev-RRE inh 10.
`COc1ccc(CC(=O)Nc2cc(C)c3c(=O)oc4ccccc4c3n2)cc1` gave ERa coact pot 243*, ERb SRC1 inh 53*[fluorescence artefact?] and ERa SRC1 inh 38.
Screening CN(CC(O)COc1ccc(S(=O)(=O)N2CCOCC2)cc1)C1CCCCC1 (configuration not stated) returned ERa coact pot 101, sEH activator 5, ERb SRC1 inh 78*, sEH inh -7, ERa SRC1 inh -5 and HIV Rev-RRE inh 2.
NS(=O)(=O)c1ccc(CCNC2CC(=O)N(CCc3ccccc3)C2=O)cc1 (configuration not stated) was read as ERa coact pot 107, sEH activator -4, ERb SRC1 inh 66*, sEH inh 6, ERa SRC1 inh -2 and HIV Rev-RRE inh -2.
O=C(O)c1[nH]nc2c1COc1ccccc1-2 was read as ERa coact pot 96, sEH activator -2, ERb SRC1 inh -8, sEH inh 3, ERa SRC1 inh -3 and HIV Rev-RRE inh 10.
Screening CCOc1ccccc1NC(=O)N1CCC(NC(=O)c2cccc(C)c2)CC1 returned ERa coact pot 108, sEH activator 9, ERb SRC1 inh 65*[fluorescence artefact?], sEH inh -8, ERa SRC1 inh 63*[fluorescence artefact?] and HIV Rev-RRE inh 7.
For COc1ccc(CCNS(=O)(=O)c2ccc(S(=O)(=O)N3CCCC3)cc2)cc1OC the results were ERa coact pot 108, sEH activator -10, ERb SRC1 inh 88*[fluorescence artefact?], sEH inh 12, ERa SRC1 inh 7 and HIV Rev-RRE inh 4.
Screening COc1cccc(-c2nnc(NC(=O)c3ccccc3Br)o2)c1 returned ERa coact pot 125, ERb SRC1 inh -7 and ERa SRC1 inh -5.
